Measurements from article PMC6593619 (Clinical Pharmacology and Therapeutics, 2019).
Read-outs that look alike come from different tables or passages of the source.

Tests used:
[1] = assay type: in vivo, human; details: for Relative difference in Cmax C vs. A (95% CI): esomeprazole 3 hours prior vs regorafenib alone; for Relative difference in Cmax B vs. A (95% CI): esomeprazole concomitant vs regorafenib alone; for Cmax (geomean (CV)) / Tmax: plasma; for Cmax (geomean (CV)): CV in %; for Tmax: human, oral, Tmax (median (IQR))
Outline: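 mCRC or GIST patients: regorafenib 120 or 160 mg daily, 14-day loading, 5 days alone or with esomeprazole 40 mg daily (concomitant or 3 h prior); sequence A-B-C or C-B-A. Plasma predose to 24 h on days 21, 49, 77; UPLC-MS/MS. Log Cmax: mixed model (treatment, sequence, phase fixed; subject random), geometric-mean ratio, Bonferroni 97.5% CI. Tmax: Wilcoxon signed rank.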

Toxicity = assay type: in vivo, human; details: whole study period
Outline: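 Incidence of toxicity tallied per phase in patients on regorafenib 120 or 160 mg daily, alone or with esomeprazole 40 mg daily; only toxicity new or worsened relative to baseline counted.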

[2] = after oral administration; cited from earlier work
[3] = cited from earlier work
[4] = mCRC, unselected group, third or fourth line; cited from earlier work
[5] = compared with other TKIs, despite solid dispersion formulation; cited from earlier work
[6] = erlotinib combined with omeprazole; cited from earlier work
[7] = phase A: regorafenib alone, 120 mg at steady state
[8] = phase A: regorafenib alone, 120 mg once daily at steady state
[9] = phase B: regorafenib + esomeprazole 40 mg concomitant
[10] = phase B: regorafenib + esomeprazole concomitant
[11] = phase C: regorafenib + esomeprazole 40 mg 3 hours prior
[12] = phase C: regorafenib + esomeprazole 3 hours prior

SMILES | Relative difference in Cmax C vs. A (95% CI) [1] | Relative difference in Cmax B vs. A (95% CI) [1] | Tmax (median (IQR)) [1, 7] | Cmax (geomean (CV)) [1, 8] | Cmax (geomean (CV)) [1, 9] | Tmax (median (IQR)) [1, 10] | Cmax (geomean (CV)) [1, 11] | Tmax (median (IQR)) [1, 12] | also measured
CNC(=O)c1cc(Oc2ccc(NC(=O)Nc3ccc(Cl)c(C(F)(F)F)c3)c(F)c2)cc[n+]1[O-] [M‐2] | −9.3% (−38.1 to 32.9%) | −11.0% (−38.7 to 29.1%) | 3.3 (2.0–6.0) hours | 2.9 (72.0) μg/mL | 2.6 (60.9) μg/mL | 2.6 (2.1–3.5) hours | 2.6 (44.2) μg/mL | 3.5 (2.5–6.0) hours | 
NC(=O)c1cc(Oc2ccc(NC(=O)Nc3ccc(Cl)c(C(F)(F)F)c3)c(F)c2)cc[n+]1[O-] [M‐5] | −9.1% (−43.2 to 45.5%) | −10.4% (−34.6 to 22.8%) | 2.6 (1.5–4.0) hours | 1.6 (118.8) μg/mL | 1.4 (132.4) μg/mL | 2.3 (1.5–8.0) hours | 1.4 (107.6) μg/mL | 3.5 (2.5–6.0) hours | 
CNC(=O)c1cc(Oc2ccc(NC(=O)Nc3ccc(Cl)c(C(F)(F)F)c3)c(F)c2)ccn1 [Regorafenib, 4‐[4‐({[4‐chloro‐3‐(trifluoromethyl)phenyl]carbamoyl}amino)‐3‐fluorophenoxy]‐N‐methylpyridine‐2‐carboxamide] | −12.1% (−32.0 to 13.8%) | −16.5% (−34.9 to 7.0%) |  |  |  |  |  |  | Pharmacokinetic interaction with esomeprazole ([1]; esomeprazole concomitant or 3 hours prior): did not reveal a significant pharmacokinetic interaction; Tmax ([1]; 120 mg, phase A: regorafenib alone, 120 mg at steady state): 2.5 h; Tmax [1, 10]: 2.5 h; Tmax [1, 12]: 3 h; Incidence of anorexia ≥ grade 3 (Toxicity): 14%; Incidence of hand/foot skin reaction ≥ grade 3 (Toxicity): 14%; Incidence of hypertension ≥ grade 3 (Toxicity): 64%; Incidence of anorexia (Toxicity; all grades): 71%; Incidence of fatigue (Toxicity; all grades): 71%; Incidence of hand/foot skin reaction (Toxicity; all grades): 64%; Incidence of hypertension (Toxicity; all grades): 71%; Incidence of stomatitis (Toxicity; all grades): 57%; Incidence of hoarseness (Toxicity; all grades, 14 patients): 79%; Time of maximum concentration (Tmax) [2]: 3 to 4 h; Basic predicted pKa [3]: around 2; Median overall survival increase compared with placebo [4]: 1.4 months; Solubility [5]: low solubility
C#Cc1cccc(Nc2ncnc3cc(OCCOC)c(OCCOC)cc23)c1 [erlotinib] |  |  |  |  |  |  |  |  | Decrease in systemic exposure [6]: 46%
